In the library only some 2% were active in any assay of this set; here they are far more common.
LEDGF integ inh = blocks HIV-1 LEDGF/p75-dependent DNA integration. TR-FRET IN-LEDGF/p75 DNA integration, Eu/Cy5. inhibition, % at 3.7 µM. 0.64% of 370,000 active. AID 743269;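 active = inhibition above the screen-wide mean plus 3 SD, cut at about 13% in these data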;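 also: signal is the Cy5 over europium emission ratio at 671 and 618 nm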
TCR CD3 inh = human TCR-CD3 binding inhibition; 0.37% of 360,000 active; inhibition, % at 9.4 µM; AID 651800; TAMRA-labeled TCR probe fluorescence, biochemical; in the data active = inhibition above about 19%;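 also: recombinant mutant TCR 2C K166C tagged with TAMRA read by polarization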
MBD2 DNA inh = MBD2-methylated oligo binding inhibition; AID 686964; inhibition, % at 4.4 µM; 0.31% of 370,000 active; TR-FRET, MBD2 binding to methylated oligonucleotide; in the data active = inhibition above about 13%
ARFGAP1 inhibitor = rat ARFGAP1 inhibition. Q62848. Arfgap1-stimulated ARF1 GTP hydrolysis, GDP FP detection. inhibition, % at 16.5 µM. 0.26% of 360,000 active. AID 651572;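 active = inhibition above a per-plate limit, mean inhibition of low control wells plus 3 SD, cut at about 25% in these data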
Target sequence (Q62848 1-136 limits assumed): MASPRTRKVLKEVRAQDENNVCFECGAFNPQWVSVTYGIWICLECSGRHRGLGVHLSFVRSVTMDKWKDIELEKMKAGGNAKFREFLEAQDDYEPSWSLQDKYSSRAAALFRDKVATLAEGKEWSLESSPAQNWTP
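Material – truncated rat Arfgap1 GAP domain · Buffer or medium – HEPES-based buffer, pH 7.5 · Reagent – human ARF1(Δ1-17)-GTP substrate · Dosing – 16.5 µM single point, 1.26% DMSO · Schedule – GTP hydrolysis reaction 2 h at 25 °C · Technique – GDP detection by fluorescence polarization · Benchmarks – No-Arfgap1 wells (100%) versus DMSO full-reaction wells (0%) · Repeats – single replicate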
ASAP1 GAP inh = inhibitors of human ASAP1 ArfGAP activity; inhibition, % at 16.5 µM; AID 624377; ASAP1-stimulated ARF1 GTP hydrolysis, GDP FP detection; Q9ULH1; 0.19% of 360,000 active; in the data active = inhibition above about 25%
Target sequence (Q9ULH1 325-724 limits assumed): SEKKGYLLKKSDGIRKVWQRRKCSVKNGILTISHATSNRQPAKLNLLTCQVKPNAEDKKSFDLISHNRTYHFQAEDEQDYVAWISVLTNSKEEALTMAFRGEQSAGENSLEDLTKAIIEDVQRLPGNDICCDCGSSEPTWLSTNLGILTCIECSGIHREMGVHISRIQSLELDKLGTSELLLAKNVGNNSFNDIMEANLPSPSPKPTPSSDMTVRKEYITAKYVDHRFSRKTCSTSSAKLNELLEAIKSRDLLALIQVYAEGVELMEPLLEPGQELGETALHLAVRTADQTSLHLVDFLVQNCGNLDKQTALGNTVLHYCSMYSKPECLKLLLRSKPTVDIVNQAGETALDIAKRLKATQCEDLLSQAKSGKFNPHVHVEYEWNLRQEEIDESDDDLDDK
UHRF1 binding = human UHRF1 methylated DNA binding inhibitors | UHRF1 binding to methylated oligo, TR-FRET | inhibition, % at 4.4 µM | 0.75% of 370,000 active | AID 687016;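 also: UHRF1 SRA domain binding a hemimethylated CpG hairpin DNA probe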
ARFGAP1 inh conf = confirmation of rat ARFGAP1 inhibitors. ARFGAP1-stimulated ARF1 GTP hydrolysis, GDP tracer FP. 30% of 890 active. inhibition, % at 16.5 µM. shares compounds with ARFGAP1 inhibitor;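 active = average inhibition over triplicates above the hit cutoff set in the earlier primary screen, cut at about 25% in these data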
BSA TAMRA ctr = counter-screen for TCR-CD3 interaction inhibitors: BSA probe; TAMRA-labeled BSA probe fluorescence counterscreen; inhibition, % at 9.4 µM; AID 652035; shares compounds with TCR CD3 inh; 10% of 1,200 active; in the data active = inhibition above about 23%
TCR-CD3 conf = confirmation of human TCR-CD3 interaction inhibitors; AID 652036; inhibition, % at 9.4 µM; TAMRA-labeled TCR probe fluorescence binding assay; 48% of 1,200 active; shares compounds with TCR CD3 inh; in the data active = inhibition above about 19%
UHRF1 ctr MBD2 = UHRF1 methyl-oligo binding inhibition as MBD2 counter-screen. UHRF1 binding to methylated oligonucleotide, TR-FRET. shares compounds with MBD2 DNA inh. AID 720530. inhibition, % at 4.4 µM. 25% of 1,000 active;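 also: UHRF1 SRA domain binding a labeled hemimethylated CpG hairpin DNA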
MBD2 confirm = confirmation of human MBD2-DBD methylated oligonucleotide binding inhibitors. AID 720531. shares compounds with MBD2 DNA inh. 26% of 1,000 active. inhibition, % at 4.4 µM. TR-FRET MBD2-DBD binding to methylated oligonucleotide; in the data active = inhibition above about 14%
IN multimer act = counter-screen for LEDGF/p75 integration inhibitors: HIV-1 integrase multimerization activators; shares compounds with LEDGF integ inh; TR-FRET HIV-1 integrase multimerization, biochemical; activation, % at 7.7 µM; 17% of 2,000 active; in the data active = activation above about 8.9%
TRFRET interf = optically interferes with TR-FRET readout in LEDGF counter-screen. shares compounds with LEDGF integ inh. 2,000 tested, under 10 active. TR-FRET optical interference counterscreen, HIV-1 IN multimerization. inhibition, % at 7.7 µM;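 active = inhibition above the mean over all tested compounds plus 3 SD, which no compound reached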
IN-LEDGF confirm = LEDGF/p75-dependent HIV-1 integration inhibition, confirmation | TR-FRET LEDGF/p75-dependent HIV-1 integration, biochemical | 36% of 2,000 active | inhibition, % at 3.7 µM | AID 1053136 | shares compounds with LEDGF integ inh; in the data active = inhibition above about 14%
Each line names hits and unclear results; the compound was inactive in the other large screens (follow-up assays come after a bar, where shown). Rule as the data show it, unless noted: active = inhibition above about 21%; inactive = the rest.

COc1ccc(C(=O)C=CNNC(=O)c2ccc(Cl)cc2)cc1	TCR CD3 inh 22, ARFGAP1 inhibitor 26 | ARFGAP1 inh conf inactive | BSA TAMRA ctr inactive | TCR-CD3 conf 24
CC(C)(C)c1ccc(C(=O)NCC(=O)NNC(=O)c2ccccc2O)cc1	TCR CD3 inh 35.1 | BSA TAMRA ctr inactive | TCR-CD3 conf 21.8
CC1CC(=O)N(CC(=O)NCc2ccccc2)c2ccccc2S1(=O)=O (stereo not given)	none
CC(C)=CCC1=C(OCC(=O)O)C(=O)c2ccccc2C1=O	LEDGF integ inh 25, ARFGAP1 inhibitor 25 | ARFGAP1 inh conf inactive | IN multimer act inactive | TRFRET interf inactive | IN-LEDGF confirm 57
Cc1cccc(NC(=S)NC2CCSc3ccccc32)c1 (stereo not given)	none
N#C/C(=C/c1cccn1-c1cccc(C(=O)O)c1)c1ccc(Cl)cc1	none
CN(Cc1ccccc1)C(=O)OCc1cn(Cc2cccc(F)c2F)nn1	none (no result: TCR CD3 inh, ARFGAP1 inhibitor, ASAP1 GAP inh)
Cn1nnc(NC(=S)NC(=O)/C=C/c2ccco2)n1	LEDGF integ inh 14, TCR CD3 inh 19 | BSA TAMRA ctr inactive | TCR-CD3 conf inactive | IN multimer act inactive | TRFRET interf inactive | IN-LEDGF confirm inactive
Oc1cccc(C=Nc2cccc3ccccc23)c1O	none
O=[N+]([O-])c1ccccc1NC(=S)N/N=C/c1ccc(O)c(O)c1	LEDGF integ inh 46, TCR CD3 inh 20 | BSA TAMRA ctr inactive | TCR-CD3 conf 20 | IN multimer act 11 | TRFRET interf inactive | IN-LEDGF confirm 71
Cc1onc(-c2ccccc2)c1C(=O)N/N=C/c1c(F)cccc1Cl	none
COC(=O)[C@H](C(C)C)N1CCc2nnn(Cc3ccccc3)c2-c2cc(F)ccc2S1(=O)=O	none (no result: TCR CD3 inh, ARFGAP1 inhibitor, ASAP1 GAP inh)
CC(C)N1CCCCC(NC(=O)c2ccc(Cl)cc2Cl)C1=O (stereo not given)	none (no result: TCR CD3 inh, ARFGAP1 inhibitor, ASAP1 GAP inh)
COc1ccc(C(=O)N/N=C(\N)c2cc3ccccc3oc2=O)cc1	none
O=c1cc(Br)c(O)c(Br)cc1Br	LEDGF integ inh 46, TCR CD3 inh 21, MBD2 DNA inh 14, UHRF1 binding 39 | BSA TAMRA ctr inactive | TCR-CD3 conf inactive | UHRF1 ctr MBD2 inactive | MBD2 confirm inactive | IN multimer act inactive | TRFRET interf inactive | IN-LEDGF confirm 21
CC(NC1=CC(=O)c2cccnc2C1=O)C(O)c1ccccc1 (stereo not given)	LEDGF integ inh 36, ARFGAP1 inhibitor 27 | ARFGAP1 inh conf inactive | IN multimer act inactive | TRFRET interf inactive | IN-LEDGF confirm 66
CC(C)c1cc(Cn2c3ccccc3c(=O)n2C(C)Cn2cc(COc3ccccc3)nn2)on1 (stereo not given)	none
Cc1ccc(NC(=O)C2CCN(S(=O)(=O)c3cnc[nH]3)CC2)cc1C	none
O=C(NNC(=O)c1ccccc1F)c1cccc(-n2cccc2)c1	TCR CD3 inh 22, MBD2 DNA inh 24, UHRF1 binding 46 | BSA TAMRA ctr inactive | TCR-CD3 conf 26 | UHRF1 ctr MBD2 46 | MBD2 confirm 34
O=C(CS(=O)CC(=O)Nc1ccccc1-c1ccccc1)Nc1ccc(F)cc1 (stereo not given)	none
COc1ccc2cc(C(=O)Nc3ccc(S(N)(=O)=O)cc3)sc(=O)c2c1OC	ARFGAP1 inhibitor 25 | ARFGAP1 inh conf inactive
O=c1[nH][nH]cc1C=Nc1ccc(Cl)cc1	ARFGAP1 inhibitor 36 | ARFGAP1 inh conf inactive
Cc1ccc(C(C)C)c(OCc2ccc(C(=O)N/N=C/c3ccc(O)cc3O)cc2)c1	TCR CD3 inh 26, ARFGAP1 inhibitor 30 | ARFGAP1 inh conf 32 | BSA TAMRA ctr inactive | TCR-CD3 conf 22
Nc1[nH]c(C(=O)c2ccccc2)c(-c2ccccc2C(F)(F)F)c1C(=O)NCCc1c[nH]c2ccccc12	ARFGAP1 inhibitor 25 | ARFGAP1 inh conf inactive
OC(c1ccccc1)(c1ccccc1)C1CCN(CCCOc2ccc(Br)cc2)CC1	none (no result: TCR CD3 inh, ARFGAP1 inhibitor, ASAP1 GAP inh)
Cc1ccc(C)c(C(C)NC(=S)NCc2ccc(F)cc2)c1 (stereo not given)	none
O=C(NCCCO)C(=O)Nc1cc2c3c(c1)CCC(=O)N3CCC2	ARFGAP1 inhibitor 27 | ARFGAP1 inh conf inactive
Cn1ccc2c(-c3cncc4ccccc34)cc3c(c21)C1CCC3C1 (stereo not given)	ARFGAP1 inhibitor 32 | ARFGAP1 inh conf inactive
O=C(NNc1c2ccccc2nc2ccccc12)c1ccc(O)cc1O	none
CCOc1ccc(-c2[nH]ncc2-c2ccccc2)c(O)c1	ARFGAP1 inhibitor 25 | ARFGAP1 inh conf inactive
Nc1nonc1-c1nc2ccccc2n1Cc1ccc(Cl)cc1	ARFGAP1 inhibitor 25 | ARFGAP1 inh conf inactive
Cc1cccc(C(=O)OCC(=O)NC(C)CCc2ccccc2)c1 (stereo not given)	none
O=S(=O)(N[C@@H]1CCCC[C@H]1N1CCOCC1)c1ccc(Cl)cc1	none (no result: TCR CD3 inh, ARFGAP1 inhibitor, ASAP1 GAP inh)
CC(=O)Nc1cccc(NC(=O)Cc2cccs2)c1	none
COc1cc(OC)cc(-c2sc3ccc(OC)cc3c2-c2ccc(O)cc2)c1	ARFGAP1 inhibitor 26 | ARFGAP1 inh conf inactive
COc1ccc(-c2cc(C#N)nc(N3CCN(C)CC3)n2)cc1	none
CN(CC(=O)Nc1ccccc1Br)C(=O)CNC(=O)c1ccco1	none
Cc1cc(=O)n(C2CCS(=O)(=O)C2)[nH]1 (stereo not given)	LEDGF integ inh 22, MBD2 DNA inh 14, ARFGAP1 inhibitor 29 | ARFGAP1 inh conf inactive | UHRF1 ctr MBD2 inactive | MBD2 confirm inactive | IN multimer act inactive | TRFRET interf inactive | IN-LEDGF confirm inactive
